Experimental data as given in ChEMBL document CHEMBL1145095, “New bivalent PKC ligands linked by a carbon spacer: enhancement in binding affinity” (J Med Chem, 2003).

Experiments:
[1] = biological target: T1, Protein kinase C delta type (Mus musculus, UniProt P28867); test: Tested for ability to displace […] phorbol 12,13- dibutyrate binding from recombinant C1b domain of murine Protein kinase C delta in presence of [Ca2+]
[2] = biological target: T1, Protein kinase C delta type; test: Tested for ability to displace […] phorbol 12,13- dibutyrate binding from recombinant murine Protein kinase C delta in presence of [Ca2+]
[3] = biological target: T2, Protein kinase C beta type (Homo sapiens, UniProt P05771); test: Binding affinity for human PKC beta-1
How it was run: (§1)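 Ligand interaction with each PKC isozyme (α, δ, β1, γ or ε) was measured as competition by the nonradioactive ligand against [³H]PDBU binding to that isozyme, using an earlier published method. Affinities are expressed as Ki.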

[4] = biological target: T2, Protein kinase C beta type; test: Inhibition of human PKC beta-1; how it was run: as §1
[5] = biological target: T3, Protein kinase C delta type (Homo sapiens, UniProt Q05655); test: Binding affinity for human Protein kinase C delta; how it was run: as §1
[6] = biological target: T3, Protein kinase C delta type; test: Inhibition of human Protein kinase C delta; how it was run: as §1
[7] = biological target: T4, Protein kinase C epsilon type (Homo sapiens, UniProt Q02156); test: Binding affinity for human Protein kinase C epsilon; how it was run: as §1
T4 sequence (Q02156 whole entry): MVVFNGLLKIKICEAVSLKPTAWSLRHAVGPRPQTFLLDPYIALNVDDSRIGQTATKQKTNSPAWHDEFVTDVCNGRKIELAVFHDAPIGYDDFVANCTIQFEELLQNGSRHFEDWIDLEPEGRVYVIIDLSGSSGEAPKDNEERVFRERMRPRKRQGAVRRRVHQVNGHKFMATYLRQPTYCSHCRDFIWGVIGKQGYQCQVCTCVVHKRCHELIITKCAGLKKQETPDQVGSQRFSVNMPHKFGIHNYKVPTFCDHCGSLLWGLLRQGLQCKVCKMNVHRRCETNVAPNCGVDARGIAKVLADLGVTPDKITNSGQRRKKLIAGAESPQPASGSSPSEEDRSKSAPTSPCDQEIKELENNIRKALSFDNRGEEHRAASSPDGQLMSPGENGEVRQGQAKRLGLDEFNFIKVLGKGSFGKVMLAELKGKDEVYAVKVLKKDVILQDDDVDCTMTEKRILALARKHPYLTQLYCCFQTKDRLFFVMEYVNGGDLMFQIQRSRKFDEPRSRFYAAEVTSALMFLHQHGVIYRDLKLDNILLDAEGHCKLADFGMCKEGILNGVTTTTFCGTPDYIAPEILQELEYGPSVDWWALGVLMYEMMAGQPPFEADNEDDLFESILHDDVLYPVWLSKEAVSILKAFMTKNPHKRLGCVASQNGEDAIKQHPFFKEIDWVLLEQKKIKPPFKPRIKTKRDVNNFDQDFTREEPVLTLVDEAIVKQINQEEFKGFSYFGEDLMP

[8] = biological target: T4, Protein kinase C epsilon type; test: Inhibition of human Protein kinase C epsilon; how it was run: as §1
[9] = biological target: T5, Protein kinase C gamma type (Homo sapiens, UniProt P05129); test: Binding affinity for human Protein kinase C gamma with [Ca2+]; how it was run: as §1
[10] = biological target: T5, Protein kinase C gamma type; test: Inhibition of human Protein kinase C gamma with [Ca2+]; how it was run: as §1

T1 sequence (P28867 whole entry, the tested form may be a part): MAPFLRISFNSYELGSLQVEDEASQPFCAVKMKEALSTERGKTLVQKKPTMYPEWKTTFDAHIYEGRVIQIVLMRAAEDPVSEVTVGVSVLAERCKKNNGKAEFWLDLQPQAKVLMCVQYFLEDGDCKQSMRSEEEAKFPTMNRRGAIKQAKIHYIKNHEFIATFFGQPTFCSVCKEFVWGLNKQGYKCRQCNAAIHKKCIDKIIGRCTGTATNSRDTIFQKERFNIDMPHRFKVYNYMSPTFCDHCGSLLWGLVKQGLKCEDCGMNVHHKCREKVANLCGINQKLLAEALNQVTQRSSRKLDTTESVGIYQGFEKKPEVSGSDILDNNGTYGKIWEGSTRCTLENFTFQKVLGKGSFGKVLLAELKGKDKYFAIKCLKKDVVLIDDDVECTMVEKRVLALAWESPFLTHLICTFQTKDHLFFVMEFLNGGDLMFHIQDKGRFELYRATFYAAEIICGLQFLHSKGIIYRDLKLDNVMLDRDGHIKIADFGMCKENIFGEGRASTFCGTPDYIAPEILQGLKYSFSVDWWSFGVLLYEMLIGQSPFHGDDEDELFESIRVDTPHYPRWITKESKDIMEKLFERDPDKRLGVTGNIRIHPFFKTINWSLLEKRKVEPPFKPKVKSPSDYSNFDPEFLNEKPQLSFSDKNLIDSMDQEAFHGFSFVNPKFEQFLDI
T2 sequence (P05771 whole entry): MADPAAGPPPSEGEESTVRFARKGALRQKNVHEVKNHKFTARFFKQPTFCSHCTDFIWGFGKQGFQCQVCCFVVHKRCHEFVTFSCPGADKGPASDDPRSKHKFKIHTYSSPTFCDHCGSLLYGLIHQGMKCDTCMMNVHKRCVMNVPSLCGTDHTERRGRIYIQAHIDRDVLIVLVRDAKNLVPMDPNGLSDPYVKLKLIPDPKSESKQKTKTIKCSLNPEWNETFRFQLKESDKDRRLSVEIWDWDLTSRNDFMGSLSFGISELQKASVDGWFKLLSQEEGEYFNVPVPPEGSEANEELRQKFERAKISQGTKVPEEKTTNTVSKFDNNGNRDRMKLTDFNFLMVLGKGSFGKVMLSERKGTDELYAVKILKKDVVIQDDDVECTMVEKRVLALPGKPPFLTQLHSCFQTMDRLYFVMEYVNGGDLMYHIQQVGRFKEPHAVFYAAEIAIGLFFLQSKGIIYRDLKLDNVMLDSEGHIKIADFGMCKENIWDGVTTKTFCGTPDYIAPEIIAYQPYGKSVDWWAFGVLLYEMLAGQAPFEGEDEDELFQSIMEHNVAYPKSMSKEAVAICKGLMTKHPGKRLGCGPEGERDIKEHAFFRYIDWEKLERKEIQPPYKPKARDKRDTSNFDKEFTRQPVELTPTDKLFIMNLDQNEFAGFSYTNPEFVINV
T3 sequence (Q05655 whole entry): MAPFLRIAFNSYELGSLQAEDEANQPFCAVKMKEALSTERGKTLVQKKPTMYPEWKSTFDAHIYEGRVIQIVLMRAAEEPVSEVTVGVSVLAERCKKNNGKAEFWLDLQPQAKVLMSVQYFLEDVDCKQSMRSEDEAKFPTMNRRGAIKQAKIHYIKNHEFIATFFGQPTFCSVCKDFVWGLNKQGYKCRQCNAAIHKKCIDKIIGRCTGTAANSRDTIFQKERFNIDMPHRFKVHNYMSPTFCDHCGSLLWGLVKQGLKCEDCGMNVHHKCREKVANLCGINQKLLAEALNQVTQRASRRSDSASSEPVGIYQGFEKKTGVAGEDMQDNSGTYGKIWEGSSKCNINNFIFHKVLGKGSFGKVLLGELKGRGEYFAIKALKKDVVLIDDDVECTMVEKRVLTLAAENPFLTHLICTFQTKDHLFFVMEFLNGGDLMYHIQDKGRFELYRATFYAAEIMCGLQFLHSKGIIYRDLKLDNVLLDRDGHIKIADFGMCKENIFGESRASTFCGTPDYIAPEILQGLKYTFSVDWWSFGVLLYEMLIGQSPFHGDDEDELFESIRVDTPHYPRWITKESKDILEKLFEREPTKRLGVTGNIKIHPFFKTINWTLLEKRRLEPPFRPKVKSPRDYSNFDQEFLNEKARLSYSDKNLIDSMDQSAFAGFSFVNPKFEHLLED

Row | Structure (SMILES) | Ki [1] | Ki [2] | further results
1 | CC(C)[C@H]1C(=O)N[C@H](CO)Cc2cc(NC(=O)CCCCCCCCC(=O)Nc3ccc4c(c3)N(C)[C@@H](C(C)C)C(=O)N[C@H](CO)C4)ccc2N1C | 1.27 nM | 5.75 nM | 
2 | CC(C)[C@H]1C(=O)N[C@H](CO)Cc2cc(NC(=O)CCCCCCCCCCCCCCCCCCCCC(=O)Nc3ccc4c(c3)N(C)[C@@H](C(C)C)C(=O)N[C@H](CO)C4)ccc2N1C | 0.11 nM | 0.38 nM | 
3 | CC(C)[C@H]1C(=O)N[C@H](CO)Cc2cc(NC(=O)CCCCCCCCCCC(=O)Nc3ccc4c(c3)N(C)[C@@H](C(C)C)C(=O)N[C@H](CO)C4)ccc2N1C | 0.48 nM | 1.31 nM | 
4 | CC(C)[C@H]1C(=O)N[C@H](CO)Cc2cc(NC(=O)CCCCCCCCC(=O)Nc3ccc(O)c4ccccc34)ccc2N1C | 4.4 nM | 21.6 nM | 
5 | CC(C)[C@H]1C(=O)N[C@H](CO)Cc2cc(NC(=O)CCCCCCCCCCCCCCC(=O)Nc3ccc4c(c3)N(C)[C@@H](C(C)C)C(=O)N[C@H](CO)C4)ccc2N1C | 0.14 nM | 0.36 nM | 
6 | CC(C)[C@H]1C(=O)N[C@H](CO)Cc2cc(NC(=O)CCCCCCCCCCCCC(=O)Nc3ccc4c(c3)N(C)[C@@H](C(C)C)C(=O)N[C@H](CO)C4)ccc2N1C | 0.33 nM | 0.78 nM | Kd [3]: 0.19 nM; Ki [4]: 1.42 nM; Kd [5]: 1 nM; Ki [6]: 2.12 nM; Kd [7]: 0.37 nM; Ki [8]: 0.55 nM; Kd [9]: 0.16 nM; Ki [10]: 1.5 nM

The next lines start with results.

Row | Ki [1] | Ki [2] | Structure (SMILES) | further results
7 |  | 44.8 nM | CC(C)[C@H]1C(=O)N[C@H](CO)C1c1ccc(OC(=O)CCCCCCCCCCC(=O)Oc2ccc([C@H]3[C@@H](C(C)C)C(=O)N[C@@H]3CO)c3ccccc23)c2ccccc12 (stereo not given in full) | 
8 | 30.6 nM | 170 nM | CC(C)[C@H]1C(=O)N[C@H](CO)Cc2cc(NC(=O)CCCCCCC(=O)Nc3ccc4c(c3)N(C)[C@@H](C(C)C)C(=O)N[C@H](CO)C4)ccc2N1C | 
9 | 16.8 nM | 67.8 nM | CC(C)[C@H]1C(=O)N[C@H](CO)Cc2cc(NC(=O)CCCCC(=O)Nc3ccc4c(c3)N(C)[C@@H](C(C)C)C(=O)N[C@H](CO)C4)ccc2N1C | 
